Results as given in ChEMBL document CHEMBL1135980, “Novel angular benzophenazines: dual topoisomerase I and topoisomerase II inhibitors as potential anticancer agents” (J Med Chem, 2002).

What was measured:
NCI-H69 [1] = assay: Cytotoxicity measured using the H69 parental (H69/P) human small cell lung carcinoma cell line; type: functional, cell-based
Method in brief: (§1)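 H69/P (parental) or H69/LX4 (P-glycoprotein-overexpressing) human SCLC cells; compound added, then 5-6 days incubation; proliferation read with Alamar Blue.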

NCI-H69 [2] = assay: Rf is the resistance factor and is the ratio of the IC50 on the resistant cell line over the IC50 on the parental H69/P cell line; type: functional, Homo sapiens
Method in brief: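 Resistance factor computed as IC50 in H69/LX4 (Pgp-overexpressing) divided by IC50 in H69/P. Both IC50s come from a 5-6 day Alamar Blue proliferation assay.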

NCI-H69 [3] = assay: Cytotoxicity measured using the drug resistant, P-glycoprotein (Pgp) expressing human small cell lung carcinoma cell line H69/LX4; type: functional, cell-based; method in brief: as §1

SMILES | IC50 (NCI-H69 [1]) [nM] | Rf (NCI-H69 [2]) | IC50 (NCI-H69 [3]) [nM]
CNc1ccc2nc3ccc4c(OC)cccc4c3nc2c1C(=O)NCCN(C)C | 127 | 1.1 | 143
CN(C)CCNC(=O)c1cccc2nc3ccc4c(OCCO)cccc4c3nc12 | 303 | 0.8 | 235
COc1cccc2c1ccc1nc3cccc(C(=O)NCCN4CCOCC4)c3nc12 | 597 | 1.7 | 1000
COc1cccc2c1ccc1nc3cccc(C(=O)NC(CCO)CN(C)C)c3nc12 (stereo unspecified) | 26 | 1.1 | 28
CNS(=O)(=O)c1cccc2c1ccc1nc3cccc(C(=O)NCCN(C)C)c3nc12 | 638 | >7.8 | > 5000
COc1cccc2c1ccc1nc3cccc(C(=O)NC(CN(C)C)C(=O)O)c3nc12 (stereo unspecified) | 211 | >23 | > 5000
CN(C)CCNC(=O)c1cccc2nc3ccc4c(S(C)(=O)=O)cccc4c3nc12 | 1360 | 2.8 | 3810
CCNC(=O)Oc1cccc2c1ccc1nc3cccc(C(=O)NCCN(C)C)c3nc12 | 64 | 1.6 | 103
CC(=O)Oc1cccc2c1ccc1nc3cccc(C(=O)NCCN(C)C)c3nc12 | 24 | 2.8 | 67
COc1cccc2c1ccc1nc3cccc(C(=O)N[C@@H](CN(C)C)[C@H](C)O)c3nc12 | 19 | 1 | 19
CN(C)CCNC(=O)c1cccc2nc3ccc4c(N(C)C)cccc4c3nc12 | 778 | 1.2 | 925
COc1cccc2c1ccc1nc3cccc(C(=O)NCC(C)N(C)C)c3nc12 (stereo unspecified) | 101 | 1.2 | 126
CN(C)CCNC(=O)c1cccc2nc3ccc4c(OCCN5CCOCC5)cccc4c3nc12 | 99 | 2.4 | 236
COc1cccc2c1ccc1nc3cccc(C(=O)NC(CO)CN(C)C)c3nc12 (stereo unspecified) | 23 | 1.2 | 28
CN(C)CCNC(=O)c1cccc2nc3ccc4c(N)cccc4c3nc12 | 111 | 1.7 | 193
CN(C)CCNC(=O)c1cccc2nc3ccc4c(CO)cccc4c3nc12 | 117 | 3.6 | 423
CN(C)CCNC(=O)c1cccc2nc3ccc4c(NS(C)(=O)=O)cccc4c3nc12 | 2130 | 2.3 | 4990

SMILES | IC50 (NCI-H69 [1]) [nM] | Rf (NCI-H69 [2]) | IC50 (NCI-H69 [3]) [nM]
COc1cc(C(=O)NCCN(C)C)c2nc3c(ccc4c(OC)cccc43)nc2c1 | 19 | 1.3 | 25
Cc1cccc2c1ccc1nc3cccc(C(=O)NCCN(C)C)c3nc12 | 117 | 0.8 | 98
COc1cccc2c1ccc1nc3cccc(C(=O)N[C@@H](CN(C)C)C(C)C)c3nc12 | 21 | 1 | 20
C#CCOc1cccc2c1ccc1nc3cccc(C(=O)NCCN(C)C)c3nc12 | 40 | 1.5 | 61
CCC(CN(C)C)NC(=O)c1cccc2nc3ccc4c(OC)cccc4c3nc12 (stereo unspecified) | 107 | 1.1 | 118
CCOC(=O)COc1cccc2c1ccc1nc3cccc(C(=O)NCCN(C)C)c3nc12 | 587 | 0.9 | 506
CSc1cccc2c1ccc1nc3cccc(C(=O)NCCN(C)C)c3nc12 | 121 | 0.8 | 94
CCOc1cccc2c1ccc1nc3cccc(C(=O)NCCN(C)C)c3nc12 | 49 | 3.7 | 182
COC(=O)c1cccc2c1ccc1nc3cccc(C(=O)NCCN(C)C)c3nc12 | 103 | 0.9 | 91
CN(C)CCNC(=O)c1cccc2nc3ccc4c(OCC(=O)O)cccc4c3nc12 | 3840 | >1.3 | > 5000
COc1cccc2c1ccc1nc3cccc(C(=O)N[C@@H](C)CN(C)C)c3nc12 | 96 | 1.3 | 121
CN(C)CCNC(=O)c1cccc2nc3ccc4c(N(S(C)(=O)=O)S(C)(=O)=O)cccc4c3nc12 | 2140 | >2.3 | > 5000
COc1cccc2c1ccc1nc3cccc(C(=O)NC(CN(C)C)C(C)C)c3nc12 (stereo unspecified) | 35 | 0.7 | 25
COc1cccc2c1ccc1nc3cccc(C(=O)NC(Cc4ccccc4)CN(C)C)c3nc12 (stereo unspecified) | 478 | 1.1 | 513
CN(C)CCNC(=O)c1cccc2nc3ccc4ccc(O)cc4c3nc12 | 86 | 3.3 | 282
CN(C)CCNC(=O)c1cccc2nc3ccc4c(C(=O)O)cccc4c3nc12 | > 5000 |  | > 5000
COc1cccc2c1ccc1nc3ccc(O)c(C(=O)NCCN(C)C)c3nc12 | 103 | 1 | 107
